PDI turbidity: PDI (human) enzyme inhibition. PDI insulin aggregation turbidity, A650, 90 min. inhibition, % at 10 µM. P07237. actives 0.052% (n = 350,000);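 active = mean inhibition across replicates of 30% or more, whatever share of single replicates reach that level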
Target sequence (P07237 whole entry, looked up): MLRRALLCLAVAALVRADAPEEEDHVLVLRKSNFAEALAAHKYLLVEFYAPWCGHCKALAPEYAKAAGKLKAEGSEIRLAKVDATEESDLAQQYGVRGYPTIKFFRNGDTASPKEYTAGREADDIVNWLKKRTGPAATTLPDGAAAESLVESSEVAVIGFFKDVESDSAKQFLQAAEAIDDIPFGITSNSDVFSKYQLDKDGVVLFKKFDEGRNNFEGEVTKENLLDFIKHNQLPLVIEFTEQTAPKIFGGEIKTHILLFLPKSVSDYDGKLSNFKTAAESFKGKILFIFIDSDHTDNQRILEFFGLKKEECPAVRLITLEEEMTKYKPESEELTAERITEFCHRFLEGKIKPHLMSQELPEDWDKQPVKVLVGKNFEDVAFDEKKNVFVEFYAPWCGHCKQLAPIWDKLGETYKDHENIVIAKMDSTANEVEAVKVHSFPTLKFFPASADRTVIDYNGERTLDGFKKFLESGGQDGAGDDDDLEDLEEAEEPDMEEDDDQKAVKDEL
FN deposition inh: fibronectin deposition inhibition. AH1F fibroblasts, Alexa488-fibronectin deposition fluorescence, overnight. inhibition, % at 12.6 µM. actives 0.086% (n = 350,000). AID 743247;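 active = mean inhibition across replicates of 30% or more, regardless of how many single replicates reach that level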;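 note: positive control wells lacked labelled fibronectin entirely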
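Assay system: AH1F fibroblasts / Quantity: 10000 cells per well / Medium: DMEM plus 2% serum, read in PBS / Reagent: labelled fibronectin 24 nM / Dosing: single dose, pinned / Times: 1 h cell attachment, overnight exposure to compound and label / Signal: fluorescence, ex 485 nm, em 525 nm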
HIV Env fusion: inhibitors of HIV Env-mediated cell fusion; HeLa-JRFL Env/CEM21 cell fusion, luciferase; AID 651610; actives 1.1% (n = 360,000); inhibition, % at 12.3 µM;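 active = mean replicate inhibition score of at least 50 and every replicate individually at or above 50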;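 note: 0% = plate neutral controls and 100% = maraviroc near 300 nM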
ERp5 inh: inhibitors of human ERp5; Q15084; ERp5 insulin aggregation, absorbance 650 nm, 90 min; inhibition, % at 9.99 µM; actives 0.05% (n = 350,000); AID 651711;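 active = mean replicate inhibition above about 25%, with every replicate also reaching it, limit read from the data, passing the limit was not always enough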
GSIS activator: primary screen for activators of insulin secretion dependent on glucose, INS-1E cells, GLuc reporter luminescence; INS-1E GLuc reporter insulin secretion, 2-3 h; activation, % at 16.6 µM; actives 0.61% (n = 370,000); AID 743287;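 active = lowest replicate activation of at least 40%, so every replicate reaches that level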;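 note: 0% = median of neutral control wells and 100% = median of IBMX positive control wells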
Active calls of the source: *; i = inactive; / = not tested or not shown; [ ] = dose if it differs, or a comment. A selection: hits, their analogues and other compounds. The true share with any hit is near 1.4%.

SMILES	PDI turbidity	FN deposition inh	HIV Env fusion	ERp5 inh	GSIS activator
CO[C@H]1CN(C)C(=O)c2cc(NC(=O)CC(F)(F)F)ccc2OC[C@H](C)N(C(=O)C2CC2)C[C@@H]1C	/	3	/	42*	6
Cc1ccc(-c2nc(CSCC(=O)N3CCOCC3)c(C)o2)cc1	0	-8	28	/	/
COc1cc2c(cc1OC)C(c1ccccc1)N(C(=O)CCl)CC2 (stereo not given)	18	-6	2	/	/
CCOC(=O)c1cc(CC)sc1NC(=O)COC(=O)c1cnccn1	2	-2	-25	2	69*
COc1ccc(OC)c(-c2cc(C3CCN(c4cc(Cl)nc(N)n4)CC3)[nH]n2)c1	22	1	63*	/	/
COc1ccc(-c2nc(CCNC(=O)c3ccco3)cs2)cc1OC	/	12	13	-4	89*
On1ccccc1=S	8	13	-22	7	87*
COc1ccccc1-c1ccc(OCCCN2CCC(C(O)(c3ccccc3)c3ccccc3)CC2)cc1	/	5	97*	9	/
Cc1ccccc1-c1nc(S(=O)(=O)c2ccccc2)c(NCCN2CCOCC2)o1	16	0	59*	-1	-5
C[C@H](CO)N1C[C@H](C)[C@H](CN(C)S(=O)(=O)c2ccccc2)OCCCC[C@H](C)Oc2ccc(NC(=O)c3ccccc3)cc2C1=O	/	1	-73[16.7 µM]	4	-21
O=C(c1cccs1)N(Cc1ccccn1)Cc1ccco1	-8	5	-3	/	73*
COc1ccc(S(=O)(=O)N(C)C[C@H]2OCCCC[C@@H](C)Oc3ccc(NS(=O)(=O)c4ccc(Cl)cc4)cc3C(=O)N([C@H](C)CO)C[C@H]2C)cc1	/	-2	/	4	-8
CCCCOCCCNC(=O)C[C@H]1C[C@@]2(C(=O)OC)C(=C[C@H](COCc3ccccc3)O[C@@H]2C)N(Cc2ccc3c(c2)OCO3)C1=O	/	4	-12	-1	/
COc1ccc(N2CCN(C(=O)CSc3nnc(-c4cc5ccccc5cc4O)n3C)CC2)cc1	5	16	77*	/	/
O=C(c1ccccc1)N1CCCCC1	/	/	/	1	9
CCOc1cc(CNCc2ccncc2)cc(Br)c1OCc1ccc(F)cc1	-5	-6	63*	/	/
CC(C)(C)C1CCc2onc(C(=O)NCc3ccc(F)cc3)c2C1 (stereo not given)	9	-4	76*	/	-9
COc1ccc(-c2ccc([C@@H]3[C@@H](CO)N(C(=O)NC4CCCC4)[C@H]3C#N)cc2)cc1	/	-4	-2[16.7 µM]	0	10
COc1ccc(C2c3ccc(O)cc3Oc3ncn(CC(C)C)c(=N)c32)cc1 (stereo not given)	8	4	8	4	2
C[C@@H]1CCCCO[C@@H](CN(C)Cc2ccc(C(F)(F)F)cc2)[C@H](C)CN([C@H](C)CO)C(=O)c2cc(NC(=O)C3CCCCC3)ccc2O1	/	/	71*[16.7 µM]	/	-13
O=C(Nc1cccc(Cl)c1)Nc1nnc(CSCCOc2ccc(Cl)cc2)s1	0	-2	/	/	54*
O=C(CCN1CCCCC1)NCC[C@H]1CC[C@H](NC(=O)c2ccc(F)cc2)[C@@H](CO)O1	/	4	-23[16.7 µM]	-4	11
CC1(C)Cc2ccccc2-c2nnc(SCC(=O)N3CCN(c4ccccc4)CC3)n21	-3	0	83*	/	-28
CCC(C(=O)OCC(=O)c1c(N)n(CC(C)C)c(=O)n(C)c1=O)c1ccccc1 (stereo not given)	-5	-3	60*	1	17
CC(C)NC(=O)Nc1ccc2c(c1)C(=O)N([C@@H](C)CO)C[C@@H](C)[C@H](CN(C)C(=O)Nc1ccc(F)cc1)OCCCC[C@H](C)O2	/	3	5[16.7 µM]	-4	-6
SMILES	PDI turbidity	FN deposition inh	HIV Env fusion	ERp5 inh	GSIS activator
CS(=O)(=O)N(Cc1ccc(Cl)cc1)c1ccc(C(=O)NCCSc2ccccn2)cc1	-9	-7	85*	/	-16
O=C(NCC1CCCCC1)[C@@H]1[C@@H](CO)[C@@H]2Cn3c(ccc(-c4cncnc4)c3=O)[C@H]1N2	/	/	4[16.7 µM]	-1	0
CC(C)CC(COCc1cccc(Cl)c1)N1CCN(C(=O)c2ccc(C(F)(F)F)cc2)CCC1=O (stereo not given)	4	-2	59*	5	-33
O=[N+]([O-])c1ccc(Cl)c(C2Nc3cccc4cccc(c34)N2)c1	-3	-7	58*	/	/
CCn1c(SCC(=O)NCc2ccccc2)nc2ccccc2c1=O	-7	/	/	4	5
COc1cccc(S(=O)(=O)N(C)C[C@H]2Oc3cc(C4=CCCC4)ccc3S(=O)(=O)N([C@@H](C)CO)C[C@@H]2C)c1	/	-11	-9[16.7 µM]	4	-3
O=C(O)COc1ccccc1-c1ccccc1	-1	5	-22	2	41*
C[C@@H]1CN([C@@H](C)CO)C(=O)Cc2cc(NS(=O)(=O)c3ccccc3)ccc2O[C@@H]1CN(C)S(=O)(=O)c1ccc(Cl)cc1	/	/	0[16.7 µM]	/	0
CCCOP(=O)(c1ccc(N(C)C)cc1)C(O)c1c(Cl)cccc1Cl (stereo not given)	-10	4	73*	1	-13
CN1c2ccc(Br)cc2[C@@H]2[C@@H](CCN2C(=O)C2CCC2)[C@@H]1CO	/	-3	/	0	-7
O=C(CCC(=O)c1cccs1)NCc1cccnc1	-6	38*	-19	0	3
O=C(Nc1ccccc1)c1nc[nH]c1C(=O)NCCCCCCNC(=O)c1[nH]cnc1C(=O)Nc1ccccc1	3	12	57*	-1	/
C[C@@H]1CN([C@@H](C)CO)C(=O)c2cccc(NS(=O)(=O)c3ccccc3)c2O[C@H]1CN(C)CC1CCCCC1	/	/	-27[16.7 µM]	-4	3
COc1ccc(-c2ccc(SCc3ccccn3)nn2)cc1OC	0	-1	5	0	83*
CC(C)(C)[C@@H]1CCC(=O)N(CC[C@H](Sc2ccc(Br)cc2)c2ccccc2)CC1	-6	-14	67*	2	-5
C[C@@H]1CN([C@H](C)CO)C(=O)c2cccc(NC(=O)Nc3ccc4c(c3)OCO4)c2O[C@H]1CN(C)Cc1ccc(Cl)c(Cl)c1	/	/	/	0	-42
COc1ccccc1N(CC(=O)NCC1CCCO1)C(=O)CNS(=O)(=O)c1ccc(Cl)cc1 (stereo not given)	0	-12	-6	2	42*
O=C(O)C1CCN(C(=O)CSc2nc3ccccc3c(=O)n2Cc2ccccc2)CC1	23	-14	-20	-3	43*
COc1ccccc1NC(=O)N(C)C[C@@H]1Oc2ncc(C#CCN(C)C)cc2C(=O)N([C@@H](C)CO)C[C@@H]1C	/	/	9[16.7 µM]	3	18
CCOP(=O)(c1ccc(N(C)C)cc1)C(O)c1c(Cl)cccc1Cl (stereo not given)	-5	2	8	/	/
c1cc(-c2cc3cc4c(cc3cn2)OCO4)cs1	-2	0	-269	-5	1
COc1ccc2c3c([nH]c2c1)[C@@H](CO)N(C(=O)c1ccc(F)cc1)CC31CN(S(=O)(=O)c2cccs2)C1	/	/	/	9	9
COc1ccccc1C(C)NS(=O)(=O)c1ccc(Cl)nc1 (stereo not given)	-1	8	/	2	44*

Bioassay records: PubChem BioAssay, Broad Institute
